Data set [1] addresses T1, Tyrosine-protein kinase receptor UFO (Homo sapiens, UniProt P30530).
T1 sequence (P30530 whole entry): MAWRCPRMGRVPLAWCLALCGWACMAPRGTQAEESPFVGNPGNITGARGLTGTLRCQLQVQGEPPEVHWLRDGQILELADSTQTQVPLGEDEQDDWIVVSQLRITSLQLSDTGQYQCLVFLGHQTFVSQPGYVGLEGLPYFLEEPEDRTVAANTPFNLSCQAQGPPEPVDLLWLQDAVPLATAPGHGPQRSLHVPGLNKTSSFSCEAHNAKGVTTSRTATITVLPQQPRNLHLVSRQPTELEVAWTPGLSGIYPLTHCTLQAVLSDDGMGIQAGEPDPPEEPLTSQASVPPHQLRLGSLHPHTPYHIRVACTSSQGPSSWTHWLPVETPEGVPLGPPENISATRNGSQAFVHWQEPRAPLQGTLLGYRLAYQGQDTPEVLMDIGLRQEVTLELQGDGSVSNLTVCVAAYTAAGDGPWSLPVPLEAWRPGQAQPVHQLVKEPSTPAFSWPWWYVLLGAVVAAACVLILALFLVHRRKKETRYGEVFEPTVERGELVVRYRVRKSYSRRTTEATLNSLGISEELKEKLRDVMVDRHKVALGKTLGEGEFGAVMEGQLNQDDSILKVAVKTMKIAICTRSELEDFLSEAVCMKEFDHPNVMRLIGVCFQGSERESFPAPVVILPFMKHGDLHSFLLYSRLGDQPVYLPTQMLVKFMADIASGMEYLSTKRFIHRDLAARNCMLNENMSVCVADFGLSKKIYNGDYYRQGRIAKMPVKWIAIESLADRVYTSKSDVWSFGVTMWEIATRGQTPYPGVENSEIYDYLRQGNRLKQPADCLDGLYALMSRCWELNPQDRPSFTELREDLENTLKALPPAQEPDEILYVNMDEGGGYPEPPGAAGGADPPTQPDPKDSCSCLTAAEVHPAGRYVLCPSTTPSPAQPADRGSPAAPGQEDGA
Nature of the data set: Inhibition of AXL (unknown origin) by ELISA. In general terms: ELISA stands for enzyme-linked immunosorbent assay.

Another data set concerns BaF3. Nature of the data set: Antiproliferative activity against mouse BaF3 stably expressing human TEL-AXL incubated for 72 hrs. Particulars: BaF3, 72 h. It counts as functional, cell-based.
In a further data set the test system is MKN-45. Nature of the data set: Antiproliferative activity against human MKN-45 cells incubated for 72 hrs. It counts as functional, cell-based. As to conditions: MKN-45, 72 h. Put shortly:
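MKN-45 cells (MET-amplified gastric carcinoma) grown in the supplier-recommended medium and serum, seeded at low density and treated the next day across a concentration range for 72 h. Proliferation read by SRB or CCK-8. IC50 obtained from a four-parameter concentration-response fit; mean ± SD of two independent assays.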

Data set [2] can be described thus: AUC (0 to infinity) in Sprague-Dawley rat at 3 mg/kg, po via gavage measured up to 24 hrs by LC-MS analysis. Further details: route oral, dose 3 mg/kg, time <=24. It is filed as ADME, organism-based. As to conditions: in vivo. Put shortly: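 Male Sprague-Dawley rats (n = 3) dosed once by oral gavage at 3 mg/kg as a solution in 5% DMSO/95% (0.5% CMC-Na). Blood sampled at 0.25, 0.5, 1, 2, 4, 6, 8 and 24 h, kept on wet ice, serum separated by centrifugation and stored at -20 °C. Serum levels measured by LC-MS/MS; parameters reported as means.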

Data set [3] addresses Vascular endothelial growth factor receptor 2 (Homo sapiens, UniProt P35968). Nature of the data set: Inhibition of VEGFR2 (unknown origin) by ELISA.
In data set [4] the target is Platelet-derived growth factor receptor alpha (Homo sapiens, UniProt P16234). Nature of the data set: Inhibition of PDGFRalpha (unknown origin) by ELISA.
Data set [5] addresses Platelet-derived growth factor receptor beta (Homo sapiens, UniProt P09619). Nature of the data set: Inhibition of PDGFRbeta (unknown origin) by ELISA.
Data set [6] deals with Receptor tyrosine-protein kinase erbB-4 (Homo sapiens, UniProt Q15303). Nature of the data set: Inhibition of ERBB4 (unknown origin) by ELISA.
A short description of data set [7]: Inhibition of ABL (unknown origin) by ELISA. Further details: species or system Homo sapiens.
Data set [8] addresses T2, Tyrosine-protein kinase receptor UFO (Mus musculus) (UniProt Q00993).
T2 sequence (whole entry): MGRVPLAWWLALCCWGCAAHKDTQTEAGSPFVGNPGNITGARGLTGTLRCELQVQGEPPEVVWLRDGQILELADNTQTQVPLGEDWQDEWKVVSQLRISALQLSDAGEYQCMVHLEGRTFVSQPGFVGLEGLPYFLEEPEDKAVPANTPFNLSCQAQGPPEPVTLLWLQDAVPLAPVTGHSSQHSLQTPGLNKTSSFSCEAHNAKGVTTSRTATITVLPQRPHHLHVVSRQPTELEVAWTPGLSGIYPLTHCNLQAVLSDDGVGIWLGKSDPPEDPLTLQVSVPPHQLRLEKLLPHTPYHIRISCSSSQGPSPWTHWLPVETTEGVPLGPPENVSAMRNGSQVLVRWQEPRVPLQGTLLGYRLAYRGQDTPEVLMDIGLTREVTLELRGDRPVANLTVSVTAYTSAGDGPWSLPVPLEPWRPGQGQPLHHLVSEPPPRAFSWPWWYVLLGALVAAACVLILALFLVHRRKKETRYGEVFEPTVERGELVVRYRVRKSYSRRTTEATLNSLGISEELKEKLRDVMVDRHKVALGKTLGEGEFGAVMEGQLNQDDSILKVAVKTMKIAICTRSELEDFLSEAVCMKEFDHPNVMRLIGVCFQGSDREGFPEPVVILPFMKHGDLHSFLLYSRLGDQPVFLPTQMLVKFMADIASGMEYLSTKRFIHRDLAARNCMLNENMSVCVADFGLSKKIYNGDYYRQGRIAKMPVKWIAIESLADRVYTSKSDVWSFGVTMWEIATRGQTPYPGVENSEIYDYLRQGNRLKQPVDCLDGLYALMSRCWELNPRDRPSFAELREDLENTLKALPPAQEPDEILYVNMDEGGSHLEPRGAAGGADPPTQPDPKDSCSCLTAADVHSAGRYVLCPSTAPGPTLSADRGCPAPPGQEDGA
Nature of the data set: Inhibition of AXL phosphorylation in mouse BaF3 by Western blot analysis. As to conditions: dose 0.1-10 nM. In a few lines: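 Cells in exponential growth (BaF3 engineered to stably express constitutively active human wild-type TEL-Axl; MKN-45) exposed to the indicated concentrations for 2 h, then lysed in 1× SDS sample buffer. Phosphorylated proteins detected by Western blot.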
Background: Immunoblotting shows a protein as a band on a membrane.

A short description of data set [9]: Toxicity in nude mouse xenografted with mouse BaF3 cells stably expressing human TEL-AXL assessed as body weight at 10 to 100 mg/kg, po administered once daily for 14 consecutive days. It counts as organism-based. Particulars: in vivo, 336 h, dose 10-100 mg/kg, time 14 day. In a few lines:
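BaF3/TEL-Axl cells implanted subcutaneously in nude mice and grown to 700–800 mm³; 1.5 mm³ tumor fragments then transplanted sc into the right flank. At 100–200 mm³, mice were randomized (n = 6 per treated group, 12 vehicle). Oral dosing once daily for 14 days at 10 or 50 mg/kg, with the higher dose raised to 100 mg/kg from day 8. Body weight tracked throughout treatment.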
A general note: Xenograft models place foreign cells or tissue in a host animal.

The values below come from ChEMBL document CHEMBL4837207, “Discovery of pyrrolo[2,3-d]pyrimidine derivatives as potent Axl inhibitors: Design, synthesis and biological evaluation” (Eur J Med Chem, 2021).

Sequence of Platelet-derived growth factor receptor beta (P09619 whole entry): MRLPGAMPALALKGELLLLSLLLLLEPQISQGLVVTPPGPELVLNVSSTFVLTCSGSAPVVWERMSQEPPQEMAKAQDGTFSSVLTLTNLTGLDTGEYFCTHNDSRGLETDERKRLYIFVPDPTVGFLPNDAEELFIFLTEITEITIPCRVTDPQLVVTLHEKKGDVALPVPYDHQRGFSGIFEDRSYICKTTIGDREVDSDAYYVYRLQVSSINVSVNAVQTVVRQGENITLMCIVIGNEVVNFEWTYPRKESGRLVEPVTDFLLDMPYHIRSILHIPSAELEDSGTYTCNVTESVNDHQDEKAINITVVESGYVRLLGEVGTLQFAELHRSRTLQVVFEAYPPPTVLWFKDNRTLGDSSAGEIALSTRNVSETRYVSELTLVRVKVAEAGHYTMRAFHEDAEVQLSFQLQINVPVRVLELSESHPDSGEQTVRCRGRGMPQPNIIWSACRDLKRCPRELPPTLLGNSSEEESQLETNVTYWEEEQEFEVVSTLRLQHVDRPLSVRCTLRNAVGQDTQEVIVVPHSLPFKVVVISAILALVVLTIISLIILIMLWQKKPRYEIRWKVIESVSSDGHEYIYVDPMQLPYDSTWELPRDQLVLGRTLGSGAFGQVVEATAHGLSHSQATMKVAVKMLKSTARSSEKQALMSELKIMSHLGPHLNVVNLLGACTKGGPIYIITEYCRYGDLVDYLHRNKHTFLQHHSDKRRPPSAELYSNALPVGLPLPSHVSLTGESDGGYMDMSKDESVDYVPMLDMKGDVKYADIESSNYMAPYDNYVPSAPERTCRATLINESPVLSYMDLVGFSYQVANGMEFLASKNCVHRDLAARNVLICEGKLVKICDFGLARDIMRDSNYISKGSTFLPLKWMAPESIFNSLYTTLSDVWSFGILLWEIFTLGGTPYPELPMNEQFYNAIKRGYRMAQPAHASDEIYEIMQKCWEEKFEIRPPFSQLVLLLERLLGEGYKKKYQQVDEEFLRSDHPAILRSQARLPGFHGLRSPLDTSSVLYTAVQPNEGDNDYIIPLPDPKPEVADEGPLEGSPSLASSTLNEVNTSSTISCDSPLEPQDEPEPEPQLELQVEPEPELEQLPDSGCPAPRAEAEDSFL
Sequence of Vascular endothelial growth factor receptor 2 (P35968 whole entry): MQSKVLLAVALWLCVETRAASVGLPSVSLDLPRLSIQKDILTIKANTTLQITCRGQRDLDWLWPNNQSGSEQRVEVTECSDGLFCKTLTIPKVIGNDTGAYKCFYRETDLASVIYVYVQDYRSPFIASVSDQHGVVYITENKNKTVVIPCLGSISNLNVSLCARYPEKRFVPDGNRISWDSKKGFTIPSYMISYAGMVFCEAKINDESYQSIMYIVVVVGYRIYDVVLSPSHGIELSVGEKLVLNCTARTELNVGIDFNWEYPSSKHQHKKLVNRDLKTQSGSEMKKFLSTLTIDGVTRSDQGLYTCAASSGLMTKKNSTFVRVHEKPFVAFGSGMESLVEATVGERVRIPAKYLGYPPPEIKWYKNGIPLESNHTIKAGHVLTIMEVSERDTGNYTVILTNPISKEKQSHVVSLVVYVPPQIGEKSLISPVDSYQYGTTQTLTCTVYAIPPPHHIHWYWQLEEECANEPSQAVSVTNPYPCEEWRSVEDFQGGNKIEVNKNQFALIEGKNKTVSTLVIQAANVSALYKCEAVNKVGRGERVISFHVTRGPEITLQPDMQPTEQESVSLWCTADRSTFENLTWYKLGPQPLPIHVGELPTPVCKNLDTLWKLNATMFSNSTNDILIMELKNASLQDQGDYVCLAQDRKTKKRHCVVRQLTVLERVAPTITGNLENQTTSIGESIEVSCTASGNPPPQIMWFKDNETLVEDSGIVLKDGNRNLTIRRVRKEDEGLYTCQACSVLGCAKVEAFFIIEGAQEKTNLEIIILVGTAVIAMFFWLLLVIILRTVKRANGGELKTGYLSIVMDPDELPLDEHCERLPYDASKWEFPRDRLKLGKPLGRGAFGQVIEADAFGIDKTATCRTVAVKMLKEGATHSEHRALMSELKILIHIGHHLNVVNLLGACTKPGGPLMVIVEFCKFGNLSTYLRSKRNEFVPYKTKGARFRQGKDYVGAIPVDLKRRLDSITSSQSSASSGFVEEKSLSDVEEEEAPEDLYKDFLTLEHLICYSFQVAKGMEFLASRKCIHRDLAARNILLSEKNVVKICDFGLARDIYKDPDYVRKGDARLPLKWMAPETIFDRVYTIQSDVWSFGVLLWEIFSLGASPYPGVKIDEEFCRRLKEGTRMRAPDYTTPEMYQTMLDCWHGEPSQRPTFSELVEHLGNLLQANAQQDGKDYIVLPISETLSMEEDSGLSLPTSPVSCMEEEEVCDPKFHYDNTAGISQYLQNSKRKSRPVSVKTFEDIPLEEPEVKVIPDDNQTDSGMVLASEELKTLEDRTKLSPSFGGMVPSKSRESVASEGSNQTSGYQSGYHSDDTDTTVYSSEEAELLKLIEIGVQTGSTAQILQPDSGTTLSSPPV
Sequence of Receptor tyrosine-protein kinase erbB-4 (Q15303 whole entry): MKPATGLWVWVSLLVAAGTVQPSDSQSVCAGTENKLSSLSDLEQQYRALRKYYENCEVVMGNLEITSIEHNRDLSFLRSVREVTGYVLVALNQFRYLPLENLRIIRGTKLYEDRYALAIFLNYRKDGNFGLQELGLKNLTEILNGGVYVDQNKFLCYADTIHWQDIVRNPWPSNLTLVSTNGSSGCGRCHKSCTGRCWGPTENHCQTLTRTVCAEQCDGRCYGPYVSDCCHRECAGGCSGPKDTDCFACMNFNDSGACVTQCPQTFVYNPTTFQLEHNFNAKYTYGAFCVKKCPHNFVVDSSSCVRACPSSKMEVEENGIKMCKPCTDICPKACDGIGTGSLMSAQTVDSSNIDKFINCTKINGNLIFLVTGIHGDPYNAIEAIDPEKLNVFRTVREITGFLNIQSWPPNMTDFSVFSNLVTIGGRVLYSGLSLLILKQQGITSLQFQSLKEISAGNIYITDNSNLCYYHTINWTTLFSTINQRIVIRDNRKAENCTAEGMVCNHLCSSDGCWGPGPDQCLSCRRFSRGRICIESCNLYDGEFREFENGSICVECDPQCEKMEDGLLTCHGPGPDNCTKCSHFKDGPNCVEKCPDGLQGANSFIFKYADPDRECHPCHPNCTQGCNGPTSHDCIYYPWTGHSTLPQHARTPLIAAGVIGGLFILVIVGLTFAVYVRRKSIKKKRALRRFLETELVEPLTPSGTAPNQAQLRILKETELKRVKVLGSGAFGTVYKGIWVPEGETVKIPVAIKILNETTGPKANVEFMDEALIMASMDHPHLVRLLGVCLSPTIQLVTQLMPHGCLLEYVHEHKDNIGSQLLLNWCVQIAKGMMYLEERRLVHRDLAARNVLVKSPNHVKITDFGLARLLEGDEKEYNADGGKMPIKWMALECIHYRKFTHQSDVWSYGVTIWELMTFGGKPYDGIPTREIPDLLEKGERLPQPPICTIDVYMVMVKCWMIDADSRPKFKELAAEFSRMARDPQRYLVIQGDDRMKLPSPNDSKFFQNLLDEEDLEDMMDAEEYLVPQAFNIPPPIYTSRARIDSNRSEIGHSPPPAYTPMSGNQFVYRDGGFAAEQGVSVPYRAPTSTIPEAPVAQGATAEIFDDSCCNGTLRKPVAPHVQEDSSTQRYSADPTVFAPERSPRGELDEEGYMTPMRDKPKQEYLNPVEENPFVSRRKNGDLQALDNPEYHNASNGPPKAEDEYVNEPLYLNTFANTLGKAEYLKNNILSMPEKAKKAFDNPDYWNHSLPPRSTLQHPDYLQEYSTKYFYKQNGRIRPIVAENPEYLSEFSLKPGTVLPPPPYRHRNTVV
Sequence of Platelet-derived growth factor receptor alpha (P16234 whole entry): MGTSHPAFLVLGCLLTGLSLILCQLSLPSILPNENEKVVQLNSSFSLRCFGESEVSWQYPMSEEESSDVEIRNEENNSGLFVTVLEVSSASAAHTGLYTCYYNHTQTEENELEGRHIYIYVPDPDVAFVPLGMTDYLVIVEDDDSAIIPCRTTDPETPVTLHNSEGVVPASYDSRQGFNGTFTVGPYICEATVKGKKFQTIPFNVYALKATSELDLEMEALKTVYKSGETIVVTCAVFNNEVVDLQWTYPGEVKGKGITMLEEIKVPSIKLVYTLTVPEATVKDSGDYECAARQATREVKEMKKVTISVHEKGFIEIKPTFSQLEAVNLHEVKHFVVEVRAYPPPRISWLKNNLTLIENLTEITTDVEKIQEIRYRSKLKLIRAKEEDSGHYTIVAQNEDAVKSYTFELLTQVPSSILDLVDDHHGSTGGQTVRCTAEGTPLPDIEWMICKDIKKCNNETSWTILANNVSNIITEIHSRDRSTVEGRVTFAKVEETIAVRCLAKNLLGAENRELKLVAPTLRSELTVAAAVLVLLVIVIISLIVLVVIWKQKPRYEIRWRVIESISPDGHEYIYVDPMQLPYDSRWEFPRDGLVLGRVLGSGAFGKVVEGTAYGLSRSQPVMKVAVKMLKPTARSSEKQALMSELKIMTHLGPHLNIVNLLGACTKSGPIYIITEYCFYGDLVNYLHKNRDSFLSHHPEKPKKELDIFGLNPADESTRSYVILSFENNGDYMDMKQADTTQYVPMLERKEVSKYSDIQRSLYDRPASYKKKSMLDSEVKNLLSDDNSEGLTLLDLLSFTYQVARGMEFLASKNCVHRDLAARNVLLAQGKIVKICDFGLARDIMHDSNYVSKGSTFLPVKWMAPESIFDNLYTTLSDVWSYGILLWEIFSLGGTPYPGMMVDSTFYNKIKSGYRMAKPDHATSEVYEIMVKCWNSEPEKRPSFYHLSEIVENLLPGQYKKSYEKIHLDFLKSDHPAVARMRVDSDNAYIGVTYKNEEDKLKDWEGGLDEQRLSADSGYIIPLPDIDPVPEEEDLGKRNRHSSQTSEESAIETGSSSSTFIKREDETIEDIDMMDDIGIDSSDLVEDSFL

For the compound `CC(C)n1cc(C(=O)Nc2cc(F)c(-c3c[nH]c4ncnc(N)c34)cc2F)c(=O)c(-c2ccc(F)cc2)c1`, the IC50 is less than 0.2 nM in data set [1]; less than 1 nM in the data set with BaF3; 13.2 nM in the data set on MKN-45; more than 1000 nM in [3]; more than 1000 nM in [4]; more than 1000 nM in [5]. Moreover, the half-maximal inhibitory concentration (IC50) in data set [6] and in data set [7] was more than 1000 nM in each case. The AUC(0-inf) in [2] came out at 44300 ng·h/mL. Also, the inhibition entry in [8] was “Dose-Dependent Effect”. Besides, the Activity result in data set [9] is given as “Non-Toxic”.

The IC50 is the midpoint of a concentration-inhibition curve. In general, AUC(0-inf) refers to total exposure, with the tail of the curve extrapolated. Read a low AUC(0-inf) as low exposure.
